We go through twelve compounds from ChEMBL document CHEMBL1141754, “A labdane diterpene glucoside from the rhizomes of Curcuma mangga” (J Nat Prod, 2005).

A short description of experiment [1]: Antioxidant activity assessed as inhibition of copper-induced lipid peroxidation by Fe3(CN)6 method at 300 uM. In kind it is functional. The arrangement: scale not given: the % may be the effect or the level left.
In another experiment the test system is HepG2. The experiment in a line: Cytotoxicity against human HepG2. It counts as functional, cell-based. In short, it runs like this:
(§1)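 Five human cancer lines: HL-60 (leukemia), HepG2 (liver), MCF-7 (breast), DU-145 (prostate) and NCI-H460 (lung). IC50 given in μM ± SD from three experiments, each run in triplicate.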

The test system of the next experiment is DU-145. The experiment is described as follows: Cytotoxicity against human DU145. In kind it is functional, cell-based. In short, it runs like this: as §1
Another experiment relates to NCI-H460. The experiment in a line: Cytotoxicity against human NCI-H460. In kind it is functional, cell-based. In short, it runs like this:
as §1

A further experiment concerns HL-60. The experiment is described as follows: Cytotoxicity against human HL60. It counts as functional, cell-based. In a few lines: as §1
The next experiment has as its system MCF7. The experiment in a line: Cytotoxicity against human MCF7. In kind it is functional, cell-based. In short, it runs like this: as §1

For `C=C1CC[C@H]2C(C)(C)CCC[C@]2(C)[C@H]1C/C=C(/C=O)CC(OC)OC`, in experiment [1], the Activity is 11.5%.

As for `C=C1CC[C@H]2C(C)(C)CCC[C@]2(C)[C@H]1C/C=C(/C=O)CC=O`, the Activity in experiment [1] amounted to 5.7%.

Turning to `CC1(C)[C@@H](O[C@@H]2O[C@H](CO)[C@@H](O)[C@H](O)[C@H]2O)CC[C@]2(C)[C@H]3CC(C4=CCOC4=O)OC(O)[C@H]3CC[C@@H]12` (stereo partly specified), the Activity in experiment [1] stood at 0%.

As to `Cc1c(C)c2c(c(C)c1O)CC[C@@](C)(CCC[C@H](C)CCC[C@H](C)CCCC(C)C)O2`, the Activity in experiment [1] was determined as 45.2%.

Take `Cc1cc(C(C)(C)C)c(O)c(C(C)(C)C)c1`: in experiment [1], the Activity amounted to 99.9%.

In the case of `O=C(/C=C/C=C/c1ccc(O)cc1)/C=C/c1ccc(O)cc1`, in experiment [1], the Activity was 92.9%.

Regarding `O=c1c(O)c(-c2ccc(O)c(O)c2)oc2cc(O)cc(O)c12`, the Activity in experiment [1] worked out at 51.3%.

A word on the IC50: it is the midpoint of a concentration-inhibition curve. With `O=C(/C=C/c1ccc(O)cc1)CC(=O)/C=C/c1ccc(O)cc1` [BISDEMETHOXYCURCUMIN], the half-maximal inhibitory concentration (IC50) in the experiment with HepG2 was > 50 µM; in the experiment on DU-145, 30.1 µM; with NCI-H460, 88.1 µM; in the experiment with HL-60 it was 25.1 µM; in the experiment with MCF7, 33.8 µM. For the same compound, the Activity in experiment [1] amounted to 93.3%.

In the case of `COc1cc(/C=C/C(=O)CC(=O)/C=C/c2ccc(O)c(OC)c2)ccc1O` [CURCUMIN], the IC50 with HepG2 turned out to be 35.5 µM; in the experiment on DU-145 it was 20.6 µM; in the experiment on NCI-H460, 27.6 µM; in the experiment on HL-60, 34.2 µM; in the experiment with MCF7 it was 10.4 µM. Also, the Activity in experiment [1] is 96.5%.

In the case of `COc1cc(/C=C/C(O)=C/C(=O)/C=C/c2ccc(O)cc2)ccc1O` [DEMETHOXYCURCUMIN], the IC50 in the experiment on HepG2 is > 50 µM; in the experiment with DU-145, 21.7 µM; in the experiment on NCI-H460, 25.7 µM; in the experiment with HL-60, 24.2 µM; in the experiment with MCF7, 18.5 µM. Also, in experiment [1], the Activity was 93.8%.

Turning to `COc1cc2ccc(=O)oc2cc1O` [SCOPOLETIN], the half-maximal inhibitory concentration (IC50) in the experiment on HepG2, in the experiment on DU-145, with NCI-H460, in the experiment with HL-60 and in the experiment with MCF7 was > 50 µM in each case. Also, the Activity in experiment [1] amounted to 94.9%.

On to `C=C1CC[C@H]2C(C)(C)CCC[C@]2(C)[C@H]1C[C@@H](O)C1=CC(O)OC1=O` (stereo partly specified) [ZERUMIN B], for which the 50% inhibitory concentration (IC50) in the experiment with HepG2 was found to be 25.3 µM; with DU-145, 11.2 µM; in the experiment on HL-60, 7.21 µM; with MCF7 it was 0.59 µM. Besides, the Activity in experiment [1] came to 16.5%.
